Experimental findings from ChEMBL document CHEMBL1157473, “Identification of 4-benzylamino-2-[(4-morpholin-4-ylphenyl)amino]pyrimidine-5-carboxamide derivatives as potent and orally bioavailable STAT6 inhibitors” (Bioorg Med Chem, 2008) are described below.

Tested on in the first series: not listed separately
The series can be described thus: Oral bioavailability in BALB/c mouse at 3 mg/kg. In kind it is ADME, organism-based. To be noted: in vivo. Put shortly: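 Mice were 8-week-old female Balb/c, fasted overnight, given 3 mg/kg po in 0.5% methylcellulose (10 mL/kg), with 1 mg/kg iv as reference. Vena cava blood was collected at 0.25 to 24 h. Plasma was extracted by solid-phase extraction and quantified by HPLC-MS-MS.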
In turn, `NC(=O)c1cnc(Nc2ccc(N3CCOCC3)cc2)nc1NCc1ccccc1` gave a bioavailability of 30%.

Tested on in another series: not listed separately
The series can be described thus: Clearance in BALB/c mouse at 1 mg/kg, iv. In kind it is ADME, organism-based. More on the design: dose 1 mg/kg, route intravenous. To be noted: in vivo. Put shortly:
(§1)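 Overnight-fasted 8-week-old female Balb/c mice were given 1 mg/kg by tail-vein injection at 10 mL/kg, in a Cremophor EL/saline-based vehicle. Plasma was extracted by solid-phase extraction and analysed by HPLC-MS-MS.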
Turning to `NC(=O)c1cnc(Nc2ccc(N3CCOCC3)cc2)nc1NCc1ccccc1`, the clearance came out at 59.6 mL/min/kg. As for `NC(=O)c1cnc(NCCc2cc(Cl)c(O)c(Cl)c2)nc1NCc1ccccc1`, the clearance was determined as 168 mL/min/kg.

A further series deals with T1, Signal transducer and activator of transcription 6 (Homo sapiens, UniProt P42226).
T1 sequence (P42226 whole entry): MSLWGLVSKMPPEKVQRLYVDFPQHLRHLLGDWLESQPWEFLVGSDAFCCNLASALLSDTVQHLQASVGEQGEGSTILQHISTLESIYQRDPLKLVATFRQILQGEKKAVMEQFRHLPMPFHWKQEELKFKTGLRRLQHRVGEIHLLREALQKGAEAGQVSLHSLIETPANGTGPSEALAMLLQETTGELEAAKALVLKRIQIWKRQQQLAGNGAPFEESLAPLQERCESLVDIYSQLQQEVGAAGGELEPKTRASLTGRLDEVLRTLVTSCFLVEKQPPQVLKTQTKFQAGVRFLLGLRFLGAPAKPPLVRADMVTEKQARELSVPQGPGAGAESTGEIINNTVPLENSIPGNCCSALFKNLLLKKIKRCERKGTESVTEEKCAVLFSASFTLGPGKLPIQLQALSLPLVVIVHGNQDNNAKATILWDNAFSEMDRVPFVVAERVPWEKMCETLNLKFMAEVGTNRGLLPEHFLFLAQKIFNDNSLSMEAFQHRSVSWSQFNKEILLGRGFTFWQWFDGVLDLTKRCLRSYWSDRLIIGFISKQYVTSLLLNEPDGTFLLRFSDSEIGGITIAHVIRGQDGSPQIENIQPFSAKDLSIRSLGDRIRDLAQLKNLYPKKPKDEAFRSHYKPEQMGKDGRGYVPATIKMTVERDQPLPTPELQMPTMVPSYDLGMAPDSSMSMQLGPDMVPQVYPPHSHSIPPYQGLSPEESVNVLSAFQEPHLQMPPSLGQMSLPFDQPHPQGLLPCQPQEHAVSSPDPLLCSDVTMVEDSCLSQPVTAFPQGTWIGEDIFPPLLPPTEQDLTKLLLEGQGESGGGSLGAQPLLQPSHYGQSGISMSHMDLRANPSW
The series can be described thus: Inhibition of STAT6 activation in FW4 reporter cells. The class given is cell-based.
Conditions: not given
Consider `NC(=O)c1cnc(Nc2ccc(N3CCC(O)C3)cc2)nc1NCc1ccccc1` (stereo not drawn), for which the half-inhibitory concentration (IC50) stood at 98 nM. The same measure, in the same setting: with `NC(=O)c1cnc(Nc2ccc(N3CCCC3)cc2)nc1NCc1ccccc1` the figure was 650 nM; with `NC(=O)c1cnc(Nc2ccc(N3CCCCC3)cc2)nc1NCc1ccccc1`, 120 nM. Same read-out and setting: with `NC(=O)c1cnc(Nc2ccc(CCO)cc2)nc1NCc1ccccc1` the figure was 95 nM; with `NC(=O)c1cnc(Nc2ccc(CCCO)cc2)nc1NCc1ccccc1`, 81 nM. For the compound `COc1ccccc1CNc1nc(Nc2ccc(N3CCOCC3)cc2)ncc1C(N)=O`, half-maximal inhibition (IC50) required 8.2 nM. `CN1CCN(c2ccc(Nc3ncc(C(N)=O)c(NCc4ccccc4)n3)cc2)CC1` gave an IC50 of 6.2 nM. Regarding `NC(=O)c1cnc(Nc2ccc(N3CCOCC3)cc2)nc1NCc1ccccc1F`, the half-inhibitory concentration (IC50) is 1.4 nM. Compared with the last compound, the IC50 is about 4.4-fold lower. Regarding `NC(=O)c1cnc(Nc2ccc(N3CCOCC3)cc2)nc1NCc1ccc(F)cc1`, half-maximal inhibition (IC50) was put at 650 nM. As to `NC(=O)c1cnc(Nc2ccc(N3CCNCC3)cc2)nc1NCc1ccccc1`, the midpoint of inhibition, the IC50, lay at 7 nM. `NC(=O)c1cnc(Nc2ccc(N3CCOCC3)cc2)nc1NCc1ccccc1O` yielded an IC50 of 22 nM. `NC(=O)c1cnc(Nc2ccc(N3CCOCC3)cc2)nc1NCc1ccccc1Cl` displayed an IC50 of 7.9 nM. In the case of `NC(=O)c1cnc(Nc2ccc(N3CCOCC3)cc2)nc1NCc1cccc(Cl)c1`, the IC50 turned out to be 36 nM.

Turning to `NC(=O)c1cnc(Nc2ccc(N3CCOCC3)cc2)nc1NCc1cccc(C(F)(F)F)c1`, the IC50 was found to be 130 nM. `COc1cccc(CNc2nc(Nc3ccc(N4CCOCC4)cc3)ncc2C(N)=O)c1`: the IC50 is 25 nM. With `CSc1ccccc1CNc1nc(Nc2ccc(N3CCOCC3)cc2)ncc1C(N)=O`, half-maximal inhibition (IC50) was put at 23 nM. Same read-out and setting: the figure for `NC(=O)c1cnc(Nc2ccc(N3CCOCC3)cc2)nc1NCc1cc(F)cc(F)c1` is 5.5 nM. Compound `NC(=O)c1cnc(Nc2ccc(N3CCOCC3)cc2)nc1NCc1cccc(O)c1` registered an IC50 of 19 nM. `NC(=O)c1cnc(Nc2ccc(N3CCOCC3)cc2)nc1NCc1ccccc1N` registered an IC50 of 310 nM. `NC(=O)c1cnc(Nc2ccc(N3CCOCC3)cc2)nc1NCc1ccc(F)cc1F` registered an IC50 of 310 nM. For the compound `NC(=O)c1cnc(Nc2ccc(N3CCOCC3)cc2)nc1NCc1cc(F)ccc1F`, the IC50 worked out at 1.6 nM. Still for that read-out and setting: the figure for `NC(=O)c1cnc(Nc2ccc(N3CCOCC3)cc2)nc1NCc1ccccc1C(F)(F)F` is 25 nM. Consider `Cc1ccccc1CNc1nc(Nc2ccc(N3CCOCC3)cc2)ncc1C(N)=O`, for which the IC50 is 11 nM. This IC50 lies about 2.3-fold lower than the previous one. Regarding `NC(=O)c1cnc(Nc2ccc(N3CCOCC3)cc2)nc1NCc1cccc(F)c1`, it took 1.8 nM to reach half-maximal inhibition (IC50). Still for that read-out and setting: with `CS(=O)(=O)c1ccccc1CNc1nc(Nc2ccc(N3CCOCC3)cc2)ncc1C(N)=O` the figure was 2000 nM. `CN1CCC(c2ccc(Nc3ncc(C(N)=O)c(NCc4ccccc4)n3)cc2)CC1` gave an IC50 of 17 nM. `NC(=O)c1cnc(Nc2ccc(N3CCC(O)CC3)cc2)nc1NCc1ccccc1` displayed an IC50 of 16 nM. As to `NC(=O)c1cnc(NCCc2cc(Cl)c(O)c(Cl)c2)nc1NCc1ccccc1`, the IC50 was found to be 61 nM. Compared with the last compound, the IC50 is about 3.8-fold higher. Still for that read-out and setting: the figure for `NC(=O)c1cnc(Nc2ccc(N3CCOCC3)cc2)nc1NCc1cc(F)cc(F)c1F` is 1.8 nM; for `NC(=O)c1cnc(Nc2ccc(N3CCOCC3)cc2)nc1NCc1c(F)cccc1F` it is 2.2 nM.

In turn, `NC(=O)c1cnc(Nc2ccc(N3CCOCC3)cc2)nc1NCc1ccccc1[N+](=O)[O-]` registered an IC50 of 38 nM. With `CC(=O)Nc1ccccc1CNc1nc(Nc2ccc(N3CCOCC3)cc2)ncc1C(N)=O`, it took 5200 nM to reach half-maximal inhibition (IC50). Compound `NC(=O)c1cnc(Nc2ccc(N3CCOCC3)cc2)nc1NCc1cccc(F)c1F` displayed a concentration for half-maximal inhibition (IC50) of 2.1 nM. Against the preceding compound, the IC50 is about 2500-fold lower.

Tested on in the next series: not listed separately
Briefly: Volume of distribution in BALB/c mouse at 1 mg/kg, iv. To be noted: in vivo. Details: dose 1 mg/kg, route intravenous. In kind it is ADME, organism-based. An outline of the steps: as §1
In turn, `NC(=O)c1cnc(Nc2ccc(N3CCOCC3)cc2)nc1NCc1ccccc1` had a Vd of 3.91 L/kg. The compound `NC(=O)c1cnc(NCCc2cc(Cl)c(O)c(Cl)c2)nc1NCc1ccccc1` came in with a Vd of 0.931 L/kg.

Tested on in another series: not listed separately
Briefly: Half life in BALB/c mouse at 1 mg/kg, iv. The class given is ADME, organism-based. More on the design: dose 1 mg/kg, route intravenous. The conditions noted are these: in vivo. An outline of the steps: as §1
Consider `NC(=O)c1cnc(Nc2ccc(N3CCOCC3)cc2)nc1NCc1ccccc1`, for which the half-life was 45.6 min. `NC(=O)c1cnc(NCCc2cc(Cl)c(O)c(Cl)c2)nc1NCc1ccccc1` gave a half-life of 3.6 min.

Tested on in another series: not listed separately
Briefly: Dissociation constant, pKa of the compound. The class given is physicochemical.
Conditions: not given
In turn, `Oc1c(Cl)cccc1Cl` [2,6-DICHLOROPHENOL] came in with a pKa of 7.15.

The compound `Oc1ccccc1Cl` [2-CHLOROPHENOL] showed a pKa of 9.13.

Tested on in another series: not listed separately
The series can be described thus: Oral bioavailability in BALB/c mouse at 10 mg/kg. The class given is ADME, organism-based. The conditions noted are these: in vivo. An outline of the steps: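 Oral dose of 10 mg/kg in 0.5% methylcellulose (10 mL/kg) to overnight-fasted 8-week-old female Balb/c mice, against a 1 mg/kg iv dose. Blood was sampled from the vena cava at 0.25 to 24 h. Plasma was assayed by solid-phase extraction and HPLC-MS-MS.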
In turn, `NC(=O)c1cnc(NCCc2cc(Cl)c(O)c(Cl)c2)nc1NCc1ccccc1` returned a bioavailability of 1%.

In general, bioavailability refers to the share of a dose that reaches the circulation, judged against a reference dose that is usually intravenous. In general, clearance refers to a measure of how efficiently the substance is removed, as volume per time. Read a low clearance as inefficient removal. Broadly, the IC50 is the concentration at which inhibition is half-maximal. A higher IC50 goes with weaker potency in that assay. The term Vd denotes the apparent volume that relates the amount in the body to the concentration in plasma or blood. Read a low Vd as confinement near the circulation. As usually defined, the half-life is the time in which the quantity being followed falls by half. One may read the pKa as the pH at which an ionisable group is half protonated.
